The IC50 is the concentration needed to halve the response being measured.

Structures are written as SMILES. Active and inactive are the calls of the source. The calls are words filed in the database; no cut-off is given here.

Data set [1] is described as follows: Permeability of the compound at 100 uM after 6 hrs by PAMPA. The data set is classed as ADME.
A short description of data set [2]: (§1) Antiproliferative activity against human HN12 cells after 48 hrs by ATP-based Cell Titer-Glo assay. The note with it: HN12, 48 h. Type of data set: functional. The procedure, abridged: (§2)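 OCSCC cells cultured with increasing concentrations of purified compound (98% by UPLC-PDA). Read-out was ATP-based luminescent proliferation. Exposure is given as 48 h in the figure legend and 36 h in the text. IC50 values were taken from the dose-response curves. Error bars are SD.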

Data set [3] deals with HN12. The description is as §1. The data set is classed as functional. An outline of the steps: as §2
Data set [4] concerns HN12. The data set is described as follows: Induction of apoptosis in human HN12 cells assessed as increase in DR5 mRNA expression at antiproliferative IC50 over 36 hrs by RT-qPCR analysis. Type of data set: functional, cell-based. An outline of the steps: (§3)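 OCSCC cultures treated at the IC50 from the ATP proliferation assay. cDNA libraries were made from the treated cells and analysed for apoptotic transcripts by Taqman RT-qPCR. Three independent experiments were run, each in triplicate, with error bars given as SEM.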
On the technique in general: Quantitative PCR measures a nucleic acid by following its amplification.

In data set [5] the test system is UMSCC23. Description: Induction of apoptosis in human UMSCC23 cells assessed as increase in Bcl2 mRNA expression at antiproliferative IC50 over 36 hrs by RT-qPCR analysis. The data set is classed as functional, cell-based. The procedure, abridged:
as §3

Data set [6] deals with HN12. Description: Induction of apoptosis in human HN12 cells assessed as increase in GADD45alpha mRNA expression at antiproliferative IC50 over 36 hrs by RT-qPCR analysis. The data set is classed as functional, cell-based. The procedure, abridged: as §3
Data set [7] concerns UMSCC23. The data set is described as follows: Induction of apoptosis in human UMSCC23 cells assessed as increase in GADD45alpha mRNA expression at antiproliferative IC50 over 36 hrs by RT-qPCR analysis. Type of data set: functional, cell-based. The procedure, abridged:
as §3

The subject of data set [8] is HN12. Description: Induction of apoptosis in human HN12 cells assessed as increase in Bcl2 mRNA expression at antiproliferative IC50 over 36 hrs by RT-qPCR analysis. Type of data set: functional, cell-based. An outline of the steps:
as §3

For data set [9], the system named is UMSCC23. Description: Induction of apoptosis in human UMSCC23 cells assessed as increase in NOXA mRNA expression at antiproliferative IC50 over 36 hrs by RT-qPCR analysis. The data set is classed as functional, cell-based. An outline of the steps:
as §3

Data set [10] has as its system UMSCC23. Description: Antiproliferative activity against human UMSCC23 cells after 48 hrs by ATP-based Cell Titer-Glo assay. The data set is classed as functional. As to conditions: for IC50: UMSCC23, 48 h. An outline of the steps:
as §2
Background: ATP-based viability assays read luminescence as a measure of living cells.

The subject of data set [11] is HN12. Description: Induction of apoptosis in human HN12 cells assessed as genomic DNA laddering after 48 hrs by agarose gel electrophoresis method. The data set is classed as functional, cell-based. The procedure, abridged: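 HN12 cells treated for 48 h at the proliferation-assay IC50 and at a semilog dose above and below it. Genomic DNA was resolved electrophoretically and scored for laddering.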

Data set [12] relates to UMSCC23. Description: Induction of apoptosis in human UMSCC23 cells assessed as increase in DR5 mRNA expression at antiproliferative IC50 over 36 hrs by RT-qPCR analysis. The data set is classed as functional, cell-based. The procedure, abridged:
as §3

Data set [13] deals with HN12. The data set is described as follows: Induction of apoptosis in human HN12 cells assessed as increase in NOXA mRNA expression at antiproliferative IC50 over 36 hrs by RT-qPCR analysis. Type of data set: functional, cell-based. An outline of the steps:
as §3

As to `C[C@]12C=CC(=O)C=C1CC[C@@H]1[C@@H]2C(=O)C[C@@]2(C)[C@H]1CC[C@]2(O)C(=O)CO` [PREDNISONE], in [1], the permeability is on record as 12%.

Take `C=CC1=C[C@@H]2[C@@H]3O[C@]4(CC[C@H](O4)[C@@H](C)C[C@@H](O)C3=O)C[C@H](O)C3=NCC[C@@]32CC1`: the IC50 in [2] was found to be 2.8 nM; in data set [10], 3.2 nM. The Activity result in data set [3] and in data set [10] was “Dose-dependent effect” throughout. In data set [1], this compound displayed a permeability of 54%. Moreover, the outcome in data set [4], in data set [5], in data set [6], in data set [7], in [8] and in [9] was Active. The outcome in data set [11], in [12] and in data set [13] was Active.

With `C=CC1=C[C@@H]2[C@@H]3O[C@](O)(CC[C@H](O)[C@@H](C)C[C@@H](O)C3=O)CC(=O)C3=NCC[C@@]32CC1`, the IC50 in [2] was determined as 116 nM; in [10], 229 nM. In data set [1], this compound came in with a permeability of 35%. Also, the result in data set [4], in data set [5], in data set [6], in [7], in data set [8] and in [9] was Active. For the same compound, the outcome in data set [11], in data set [12] and in data set [13] was Active.

The record behind these values is ChEMBL document CHEMBL4330180, “Identification of Portimine B, a New Cell Permeable Spiroimine That Induces Apoptosis in Oral Squamous Cell Carcinoma” (ACS Med Chem Lett, 2019).
